# Records with an inconclusive call do not appear. Active and inactive are the calls of the source.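 Rule for the calls: active = every replicate test active, meaning falling signal with half-maximal potency at most ten times the top valid dose; inconclusive = replicate test calls disagree with each other; inactive = every replicate test inactive, including signal rising instead.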
# Target: not listed separately
# Assay: secreted streptokinase activity reduction in group A streptococci – OD405 absorbance, dry powder, set 3, dose response (AID 504351)
# Conditions: S. pyogenes UMAA2166, streptokinase activity in supernatant, OD405, 6 h; at 50 µM (top of the series)
# Outline: (§1)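 Assay system: group A Streptococcus cultures; quantity: bacteria seeded at OD600 of 0.015; times: 6 h compound exposure of cultures at 37 °C; dosing: serial compound dilutions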
row,SMILES,"activity change, negative = inhibition"
1,COc1ccc(Sc2ccc(NC(=O)c3ccccc3OC)cc2C#N)cc1,inactive
2,O=C(c1ccc(N2CCOCC2)cc1)n1c2ccccc2c2ccccc21,inactive
3,COc1ccc(Sc2ccc(NC(=O)c3ccccc3Cl)cc2C#N)cc1,inactive
4,COc1ccc(Sc2ccc(NC(=O)c3ccccc3C#N)cc2C#N)cc1,inactive
5,COc1ccc(Sc2ccc(N)cc2C#N)cc1,inactive
6,Cc1ccc(NC(=O)n2c3ccccc3c3ccccc32)cc1,inactive
7,COc1nc(-c2ccc(Cl)cc2)nc2ccccc12,inactive
8,CCCOc1ccc(-c2nc3ccccc3c(=O)[nH]2)cc1,inactive
9,COc1nc(-c2cccc(Cl)c2)nc2ccccc12,inactive
10,COc1ccc(Sc2ccc(N(C(=O)c3ccccc3Cl)C(=O)c3ccccc3Cl)cc2C#N)cc1,inactive
11,Cc1ccc(C(=O)n2c3ccccc3c3ccccc32)cn1,inactive
12,CS(=O)(=O)c1ccc(NC(=O)c2ccccc2Cl)cc1,inactive
13,CCCOc1ccc(-c2nc(N(C)C)c3ccccc3n2)cc1,inactive
14,COc1ccc(Sc2ccc(NC(=O)c3ccccc3Cl)cc2)cc1,inactive
15,COc1ccc2c(c1)c1cc(OC)ccc1n2C(=O)c1ccc(C)cc1,inactive
16,COc1ccc(S(=O)(=O)c2ccc(NC(=O)c3ccccc3Cl)cc2C#N)cc1,inactive
17,CCCOc1ccc(-c2nc(Oc3ccc(F)cc3)c3ccccc3n2)cc1,inactive
18,CCCOc1ccc(-c2nc(Oc3ccc(C)cc3)c3ccccc3n2)cc1,inactive

row,SMILES,"activity change, negative = inhibition"
1,COc1ccc(Sc2ccc(NC(=O)c3ccc(OC)cc3)cc2C#N)cc1,inactive
2,O=c1[nH]c(-c2cccc(Cl)c2)nc2ccccc12,inactive
3,COc1cccc(-c2nc(OC)c3ccccc3n2)c1,inactive
4,COc1ccc(Sc2ccc(NC(=O)c3ccc(C)cc3)cc2C#N)cc1,inactive
5,Cc1ccc(C(=O)n2c3ccccc3c3cccnc32)cc1,inactive
6,COc1ccc(Sc2ccc(NCc3ccccc3Cl)cc2C#N)cc1,inactive
7,CCCOc1ccc(-c2nc(OC)c3ccccc3n2)cc1,inactive
8,COc1ccccc1C(=O)n1c2ccccc2c2ccccc21,inactive
9,CCCOc1ccc(-c2nc(OCCCOC)c3ccccc3n2)cc1,inactive
10,COc1cccc(-c2nc3ccccc3c(=O)[nH]2)c1,inactive
11,COc1ccc(C(=O)n2c3ccccc3c3ccccc32)cc1,inactive
12,CC(C)Oc1ccc(-c2nc3ccccc3c(=O)[nH]2)cc1,inactive
13,Cc1ccc(C(=O)n2ncc3ccccc32)cc1,inactive
14,O=C(c1cscn1)n1c2ccccc2c2ccccc21,inactive
15,O=c1[nH]c(-c2cccc(F)c2)nc2ccccc12,inactive
16,COc1nc(-c2cccc(F)c2)nc2ccccc12,inactive
17,O=c1[nH]c(-c2ccc(Cl)cc2)nc2ccccc12,inactive

# Target: S. pyogenes UMAA2166, streptokinase activity in supernatant, OD405, 6 h
# Assay: as above
# Conditions: not given
# Outline: as §1
row,SMILES,AC50 [µM]
1,O=C(Nc1ccc(Sc2ccccc2)cc1)c1ccccc1Cl,44.4
2,CCCOc1ccc(-c2nc(NC)c3ccccc3n2)cc1,31.6
3,CCCOc1ccc(-c2nc(OC(C)C)c3ccccc3n2)cc1,37.5
4,Cc1ccc(C(=O)n2c3ccccc3c3ccncc32)cc1,40.9

# Reference: PubChem BioAssay AID504351 (Broad Institute, 2011)
